The record followed here is ChEMBL document CHEMBL3774386, “Synthesis and structure activity relationship investigation of triazolo[1,5-a]pyrimidines as CB2 cannabinoid receptor inverse agonists” (Eur J Med Chem, 2016).

Sequence of Cannabinoid receptor 1 (P21554 whole entry): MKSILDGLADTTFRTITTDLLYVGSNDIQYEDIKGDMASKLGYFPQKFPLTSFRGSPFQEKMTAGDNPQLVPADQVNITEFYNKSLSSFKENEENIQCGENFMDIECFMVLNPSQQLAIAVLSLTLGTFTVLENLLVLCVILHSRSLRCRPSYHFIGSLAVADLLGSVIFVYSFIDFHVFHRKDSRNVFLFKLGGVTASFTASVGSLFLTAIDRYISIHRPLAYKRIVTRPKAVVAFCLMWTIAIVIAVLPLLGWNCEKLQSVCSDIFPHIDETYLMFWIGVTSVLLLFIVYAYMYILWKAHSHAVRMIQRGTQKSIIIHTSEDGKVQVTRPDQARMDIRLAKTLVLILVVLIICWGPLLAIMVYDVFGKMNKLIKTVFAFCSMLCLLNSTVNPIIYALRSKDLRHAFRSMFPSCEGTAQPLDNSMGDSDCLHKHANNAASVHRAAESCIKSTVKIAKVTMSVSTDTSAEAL

In the first test the target is T1, Cannabinoid receptor 2 (Homo sapiens, UniProt P34972). Put plainly: Partial agonist activity at human CB2 receptor transfected in CHO cells assessed as forksolin stimulated cAMP production by scintillation counting analysis relative to control. The test is classed as functional, cell-based. The procedure, abridged: (§1)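 Human CB2-transfected CHO cells detached with trypsin, 1 × 10^6 cells/assay, with forskolin and compound over a concentration curve. cAMP measured by [3H]-cAMP competition: 150 min at 4 °C, charcoal, centrifugation, supernatant counted. Expressed as % increase of forskolin-stimulated cAMP and fitted for EC50; three independent experiments in duplicate.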
T1 sequence (P34972 whole entry): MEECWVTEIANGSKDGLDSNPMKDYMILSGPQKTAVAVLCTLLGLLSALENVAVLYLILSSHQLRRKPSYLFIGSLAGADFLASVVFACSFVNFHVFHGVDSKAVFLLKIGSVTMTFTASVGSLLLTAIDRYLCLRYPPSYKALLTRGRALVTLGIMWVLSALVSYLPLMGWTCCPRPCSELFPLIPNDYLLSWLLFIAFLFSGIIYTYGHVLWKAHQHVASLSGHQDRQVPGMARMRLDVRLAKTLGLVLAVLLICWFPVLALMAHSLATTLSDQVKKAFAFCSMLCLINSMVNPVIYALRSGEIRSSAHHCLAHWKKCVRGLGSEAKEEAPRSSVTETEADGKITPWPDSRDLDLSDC
(In general: Cyclic AMP is a second messenger, typically raised through Gs and lowered through Gi signalling.)
As a reminder, the Emax is the maximal effect, on the per cent scale that the assay sets. As for `CCCCCn1cc(C(=O)NC23CC4CC(C)(CC(C)(C4)C2)C3)c(=O)n2ncnc12`, the Emax came out at 60%.
The same measure, in the same setting: to `CCCCCn1cc(C(=O)NC23CC4CC(CC(C4)C2)C3)c(=O)n2ncnc12` belongs 57%.

In another test the target is T1, Cannabinoid receptor 2. The experiment in a line: Inverse agonist activity at human CB2 receptor transfected in CHO cells assessed as increase in forksolin stimulated cAMP production by scintillation counting analysis. The test is classed as functional, cell-based. The procedure, abridged:
as §1
For orientation: EC50 means the concentration at which the effect is half-maximal. Consider `CCCCCn1cc(C(=O)NC23CC4CC(CC(C4)C2)C3)c(=O)n2nc(-c3ccc(Cl)cc3)nc12`, for which the concentration for a half-maximal effect (EC50) was 637 nM.
The same measure, in the same setting: in the case of `CCCCCn1cc(C(=O)NC2CCCCCC2)c(=O)n2nc(-c3ccc(C)cc3)nc12` it was 393 nM; in that of `CCCCCn1cc(C(=O)NC2CCCCCC2)c(=O)n2nc(-c3ccccc3)nc12`, 849 nM.
Still for that read-out and setting: to `CCCCCn1cc(C(=O)NC23CC4CC(CC(C4)C2)C3)c(=O)n2nc(-c3ccc(C)cc3)nc12` belongs 652 nM; to `CCCCCn1cc(C(=O)NC23CC4CC(CC(C4)C2)C3)c(=O)n2nc(-c3ccc(OC)cc3)nc12`, 858 nM.
As for `CCCCCn1cc(C(=O)NC23CC4CC(C)(CC(C)(C4)C2)C3)c(=O)n2ncnc12`, the EC50 was 88 nM.

Another test has as its target Cannabinoid receptor 1 (Homo sapiens, UniProt P21554). The experiment in a line: Displacement of [3H]CP-55,940 from human CB1 receptor expressed in CHO cell membranes after 90 mins by scintillation counting analysis. For orientation: Displacement assays read how much labelled ligand stays bound in the presence of the test substance.
A word on the Ki: it is the dissociation constant of the complex between target and ligand, obtained from inhibition or displacement. The compound `CCCCCn1cc(C(=O)NC23CC4CC(CC(C4)C2)C3)c(=O)n2nc(-c3ccc(Cl)cc3)nc12` had a Ki of 5.22 µM.
The same measure, in the same setting: in the case of `CCCCCn1cc(C(=O)NC2CCCCCC2)c(=O)n2nc(-c3ccc(C)cc3)nc12` it was 6.35 µM.
For the compound `CCCCCn1cc(C(=O)NC2CCCCCC2)c(=O)n2nc(-c3ccccc3)nc12`, the Ki came out at 2.48 µM.
The same measure, in the same setting: in the case of `CCCCCn1cc(C(=O)NC23CC4CC(CC(C4)C2)C3)c(=O)n2nc(-c3ccc(C)cc3)nc12` it was 1.52 µM.
Consider `CCCCCn1cc(C(=O)NC23CC4CC(CC(C4)C2)C3)c(=O)n2nc(-c3ccc(OC)cc3)nc12`, for which the Ki was 3.72 µM.
In turn, `CCCCCn1cc(C(=O)NC23CC4CC(C)(CC(C)(C4)C2)C3)c(=O)n2ncnc12` displayed a Ki of 0.622 µM.

The subject of a further test is CHO. Put plainly: Selectivity ratio of Ki for human CB1 receptor expressed in CHO cell membranes to Ki for human CB2 receptor expressed in CHO cell membranes. It is filed as cell-based. In short, it runs like this: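 CHO membranes with human CB1 or CB2 in 50 mM Tris-HCl, 0.5% BSA, pH 7.4, 5 mM MgCl2, with 1 mM (CB1) or 2.5 mM (CB2) EDTA. Competition against 0.5 nM [3H]CP-55,940 at 30 °C for 90 min (CB1) or 60 min (CB2). GF/C filtration, scintillation counting. Ki from IC50 by Cheng–Prusoff; mean ± SEM, n = 4.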
On to `CCCCCn1cc(C(=O)NC23CC4CC(CC(C4)C2)C3)c(=O)n2nc(-c3ccc(Cl)cc3)nc12`, for which the Ratio Ki amounted to 462.
Turning to `CCCCCn1cc(C(=O)NC2CCCCCC2)c(=O)n2nc(-c3ccc(C)cc3)nc12`, the Ratio Ki was determined as 289.
Same read-out and setting: in the case of `CCCCCn1cc(C(=O)NC2CCCCCC2)c(=O)n2nc(-c3ccccc3)nc12` it was 52; in that of `CCCCCn1cc(C(=O)NC23CC4CC(CC(C4)C2)C3)c(=O)n2nc(-c3ccc(C)cc3)nc12`, 223.
Same read-out and setting: to `CCCCCn1cc(C(=O)NC23CC4CC(CC(C4)C2)C3)c(=O)n2nc(-c3ccc(OC)cc3)nc12` belongs 79; to `CCCCCn1cc(C(=O)NC23CC4CC(C)(CC(C)(C4)C2)C3)c(=O)n2ncnc12`, 25; to `CCCCCn1cc(C(=O)NC23CC4CC(CC(C4)C2)C3)c(=O)n2ncnc12`, 36.

Another test has as its target T1, Cannabinoid receptor 2. The experiment in a line: Displacement of [3H]CP-55,940 from human CB2 receptor expressed in CHO cell membranes after 60 mins by scintillation counting analysis.
For the compound `CCCCCn1cc(C(=O)NC23CC4CC(CC(C4)C2)C3)c(=O)n2nc(-c3ccc(Cl)cc3)nc12`, the inhibitory constant (Ki) came to 11.3 nM.
In the case of `CCCCCn1cc(C(=O)NC2CCCCCC2)c(=O)n2nc(-c3ccc(C)cc3)nc12`, the affinity corresponds to a Ki of 22 nM.
On the same count and under the same terms, to `CCCCCn1cc(C(=O)NC2CCCCCC2)c(=O)n2nc(-c3ccccc3)nc12` belongs 48 nM.
On to `CCCCCn1cc(C(=O)NC23CC4CC(CC(C4)C2)C3)c(=O)n2nc(-c3ccc(C)cc3)nc12`, for which the affinity corresponds to a Ki of 6.8 nM. Compared with the last compound, the Ki is about 7.1-fold lower.
Compound `CCCCCn1cc(C(=O)NC23CC4CC(CC(C4)C2)C3)c(=O)n2nc(-c3ccc(OC)cc3)nc12` showed a Ki of 47 nM.
On the same count and under the same terms, in the case of `CCCCCn1cc(C(=O)NC23CC4CC(C)(CC(C)(C4)C2)C3)c(=O)n2ncnc12` it was 25 nM.

A further test addresses T1, Cannabinoid receptor 2. Put plainly: Inverse agonist activity at human CB2 receptor transfected in CHO cells assessed as increase in forksolin stimulated cAMP production at 10 uM by scintillation counting analysis relative to control. It is filed as functional, cell-based.
On to `CCCCCn1cc(C(=O)NC23CC4CC(CC(C4)C2)C3)c(=O)n2nc(-c3ccc(Cl)cc3)nc12`, for which the Emax amounted to 223%.
Turning to `CCCCCn1cc(C(=O)NC2CCCCCC2)c(=O)n2nc(-c3ccc(C)cc3)nc12`, the Emax is 132%.
For `CCCCCn1cc(C(=O)NC2CCCCCC2)c(=O)n2nc(-c3ccccc3)nc12`, the Emax was determined as 132%.
The same measure, in the same setting: to `CCCCCn1cc(C(=O)NC23CC4CC(CC(C4)C2)C3)c(=O)n2nc(-c3ccc(C)cc3)nc12` belongs 256%; to `CCCCCn1cc(C(=O)NC23CC4CC(CC(C4)C2)C3)c(=O)n2nc(-c3ccc(OC)cc3)nc12`, 132%.
The same measure, in the same setting: to `CCCCCn1cc(C(=O)NC23CC4CC(C)(CC(C)(C4)C2)C3)c(=O)n2ncnc12` belongs 132%; to `CCCCCn1cc(C(=O)NC23CC4CC(CC(C4)C2)C3)c(=O)n2ncnc12`, 132%.

A further test deals with T1, Cannabinoid receptor 2. Put plainly: Inverse agonist activity at human CB2 receptor transfected in CHO cells assessed as increase in forksolin stimulated cAMP production at 1 uM by scintillation counting analysis relative to control. It is filed as functional, cell-based.
As for `CCCCCn1cc(C(=O)NC2CCCCCC2)c(=O)n2nc(-c3ccc(C)cc3)nc12`, the Emax turned out to be 53%.
Same read-out and setting: to `CCCCCn1cc(C(=O)NC2CCCCCC2)c(=O)n2nc(-c3ccccc3)nc12` belongs 53%.
On the same count and under the same terms, in the case of `CCCCCn1cc(C(=O)NC23CC4CC(CC(C4)C2)C3)c(=O)n2nc(-c3ccc(OC)cc3)nc12` it was 53%; in that of `CCCCCn1cc(C(=O)NC23CC4CC(C)(CC(C)(C4)C2)C3)c(=O)n2ncnc12`, 53%; in that of `CCCCCn1cc(C(=O)NC23CC4CC(CC(C4)C2)C3)c(=O)n2ncnc12`, 53%.

In the next test the target is T1, Cannabinoid receptor 2. The experiment in a line: Antagonist activity at human CB2 receptor transfected in CHO cells assessed as inhibition of WIN 55,212-2 mediated suppression of forksolin induced cAMP production by scintillation counting analysis. It is filed as functional, cell-based. The procedure, abridged:
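Human CB2-transfected CHO cells, 1 × 10^6 cells/assay, forskolin-stimulated, with WIN 55,212-2 (20 nM) plus compound over a concentration range. cAMP read by [3H]-cAMP competition: 150 min at 4 °C, charcoal separation, scintillation counting. IC50 derived from reversal of the WIN 55,212-2 inhibition; mean ± SEM of three experiments in duplicate.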
By IC50 is commonly meant the concentration at which inhibition is half-maximal. For `CCCCCn1cc(C(=O)NC23CC4CC(CC(C4)C2)C3)c(=O)n2nc(-c3ccc(Cl)cc3)nc12`, the IC50 was 24.6 nM.
As for `CCCCCn1cc(C(=O)NC2CCCCCC2)c(=O)n2nc(-c3ccc(C)cc3)nc12`, the IC50 stood at 64 nM.
Still for that read-out and setting: to `CCCCCn1cc(C(=O)NC2CCCCCC2)c(=O)n2nc(-c3ccccc3)nc12` belongs 142 nM; to `CCCCCn1cc(C(=O)NC23CC4CC(CC(C4)C2)C3)c(=O)n2nc(-c3ccc(C)cc3)nc12`, 12.6 nM.
`CCCCCn1cc(C(=O)NC23CC4CC(CC(C4)C2)C3)c(=O)n2nc(-c3ccc(OC)cc3)nc12`: the IC50 turned out to be 128 nM.
